The values below come from ChEMBL document CHEMBL4513216, “Probing the Open Global Health Chemical Diversity Library for Multistage-Active Starting Points for Next-Generation Antimalarials” (ACS Infect Dis, 2020).

This data set can be described thus: Toxicity liver stage against HepG2, at 10uM. Particulars: human, HepG2-A16-CD81EGFP cells; read-out: INHIBITION
Set-up: test concentration 10 uM, cell line HepG2-A16-CD81EGFP. The class given is cell-based. In outline:
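Uninfected HepG2-A16-CD81EGFP cells, 3 × 10^3 per well, 1536-well, plated on prespotted compound at 10 μM final, parasite-free screening media added to match infected plates; puromycin 10 μM positive, DMSO 0.5% negative; run in parallel with 48 h PbLuc assay at 37 °C, 5% CO2; viability by CellTiter-Glo luminescence, normalized to controls.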
Take `Cc1cc(C2CCC2)nc(N(C)Cc2ncccc2C)n1`: the cytotoxicity at 10 µM is -0.392%.

On to `O=C(NC1CCN(c2cc(-n3ccnc3)ncn2)CC1)c1ccncc1`, for which the cytotoxicity at 10 µM was found to be 5.94%.

Consider `CN1CC2(CCC(C(=O)N3CCOCC3)CC2)Oc2ccccc2C1=O` (stereo unspecified), for which the cytotoxicity at 10 µM was 5.91%.

On to `O=C(N1CCOCC1)N1CCCC(c2ncncc2-c2ccncc2)C1` (stereo unspecified), for which the cytotoxicity at 10 µM was -25.9%.

Consider `O=C(Nc1ccc(CCN2CCC(O)CC2)cc1)C1CCOCC1`, for which the cytotoxicity at 10 µM is -8.08%.

Regarding `CCc1csc(CNC2CCN(Cc3ccccc3)C2)n1` (stereo unspecified), the cytotoxicity at 10 µM was 4.82%.

For `Cn1cnc(S(=O)(=O)N2C[C@H]3CN(Cc4ccccn4)C[C@H]3C2)c1`, the cytotoxicity at 10 µM is 4.26%.

For `O=C(NCC1Cn2nnc(-c3cccc(F)c3)c2CO1)c1ccc[nH]1` (stereo unspecified), the cytotoxicity at 10 µM amounted to 1.46%.

With `O=c1c(NCc2ccccn2)c(NCC(O)CN2CCOCC2)c1=O` (stereo unspecified), the cytotoxicity at 10 µM was -54.5%.

For the molecule `COCC(=O)NC(C)Cc1cccc(Cl)c1` (stereo unspecified), the cytotoxicity at 10 µM is -8.72%.

Take `O=C(Nc1ccccc1C(=O)N1CCCC1)NC1CCOCC1`: the cytotoxicity at 10 µM is -3.27%.

As to `Cc1ncsc1CCCNC(=O)C1CC2(CCNCC2)CN1C` (stereo unspecified), the cytotoxicity at 10 µM is 9.18%.

Turning to `CS(=O)(=O)N1CCC2(CC1)CC(OCC1CCOCC1)CO2` (stereo unspecified), the cytotoxicity at 10 µM turned out to be 8.16%.

As to `CCN1CCN(C2CCN(Cc3nc4ccccc4o3)CC2)C1=O`, the cytotoxicity at 10 µM is 5.61%.

In the case of `CCn1nccc1C(=O)NC(Cn1cccn1)C(C)(C)C` (stereo unspecified), the cytotoxicity at 10 µM was -9.24%.

As for `Cc1nnc(N2CCCC3(CN(Cc4ccc(F)cc4)CCO3)C2)o1` (stereo unspecified), the cytotoxicity at 10 µM is -6.63%.

Regarding `CCCn1c(N2CCCCC2)nc2c(C)nn(C)c2c1=O`, the cytotoxicity at 10 µM came out at 11.8%.

`Cn1cc(C2CCCN2C(=O)c2ccc(NC3CC3)nc2)cn1` (stereo unspecified): the cytotoxicity at 10 µM is -14.4%.

For `CC(C)c1nnc(NC(=O)CCc2cc(F)ccc2F)[nH]1`, the cytotoxicity at 10 µM was -16.9%.

For the molecule `Cc1cc(C)c(CNC(=O)NCCOc2ccc3c(c2)CCC3)c(=O)[nH]1`, the cytotoxicity at 10 µM was -23.3%.

Regarding `Clc1ccc(CN2CCOC[C@H](Oc3cccnc3)C2)cc1`, the cytotoxicity at 10 µM stood at 6.12%.

Turning to `CC(C)Cc1noc(CN2CCC(C(=O)NCC3CCCO3)CC2)n1` (stereo unspecified), the cytotoxicity at 10 µM was 3.13%.

Consider `Cc1nn(C)c(C)c1C1COCCN1C(=O)CCc1ccccc1` (stereo unspecified), for which the cytotoxicity at 10 µM was -0.284%.

For the molecule `CCc1cnc(CN2CCC(N(C)Cc3noc(C4CC4)n3)C2)o1` (stereo unspecified), the cytotoxicity at 10 µM is -10.2%.

For `Cc1nc(O)cc(CN2CCC=C(CN(C)C(=O)c3ccco3)C2)n1`, the cytotoxicity at 10 µM stood at 8.82%.

Turning to `Cc1ncsc1CCC(=O)NC1CCN(Cc2cccs2)CC1`, the cytotoxicity at 10 µM was -3.09%.

For the molecule `COCC(=O)N[C@H]1C[C@@H](Cc2cc(CN3CCCCC3)on2)C1(C)C`, the cytotoxicity at 10 µM was -8.12%.

As for `O=C(NCc1noc(C2CCCO2)n1)c1cn2ccsc2n1` (stereo unspecified), the cytotoxicity at 10 µM was -3.77%.

With `Cc1nc(CC(=O)N2CCC3(CC2)CC(=O)N(CC2CCCO2)C3)cs1` (stereo unspecified), the cytotoxicity at 10 µM is -7.85%.

`CC(=O)N1[C@H](Cn2cncn2)C[C@@H]2CN(c3ccc(C)nn3)CC[C@@H]21`: the cytotoxicity at 10 µM was -13.4%.

As for `CC(O)CC(C)(C)CNC(=O)NCc1cccc(-n2cncn2)c1` (stereo unspecified), the cytotoxicity at 10 µM is -4.79%.

Turning to `CCN(CC)C(=O)COc1nc(C(C)C)no1`, the cytotoxicity at 10 µM came to 3.6%.

With `CCN(CC)C(=O)NC(C)c1ccc(Oc2cccnc2)c(F)c1` (stereo unspecified), the cytotoxicity at 10 µM amounted to 17.4%.

On to `CCCNc1ncc(C2CC(=O)NCc3nc4ccccn4c32)cn1` (stereo unspecified), for which the cytotoxicity at 10 µM was -3.69%.

As to `Cn1ncc2c1CCCC2NCc1ccc(Br)s1` (stereo unspecified), the cytotoxicity at 10 µM is -4.41%.

As to `Cc1nc(CN2C(=O)CC[C@@H]3[C@H]2CCN3C2CCOCC2)cs1`, the cytotoxicity at 10 µM was -147%.

On to `CCOc1ncccc1CNS(=O)(=O)c1ccc2c(c1)CCO2`, for which the cytotoxicity at 10 µM turned out to be 7.95%.

For `COC(=O)N1CCCN(C(=O)NCc2ccc(Cl)s2)CC1`, the cytotoxicity at 10 µM was 1.76%.

With `CC1CN(C)CCN1Cc1cccc(C(=O)NCc2ccco2)c1` (stereo unspecified), the cytotoxicity at 10 µM came to 3.33%.

On to `CC(C)n1cc(C(=O)NCCCn2ccnc2)c2n[nH]c(=O)c-2c1`, for which the cytotoxicity at 10 µM was -4.17%.

In the case of `COc1cc(C)cc(OC)c1C(C(=O)O)N(C)Cc1c(C)nn(C)c1C` (stereo unspecified), the cytotoxicity at 10 µM amounted to 7.34%.

`Cc1cnn(CC2CCCN2Cc2noc(-c3ccccc3)n2)c1` (stereo unspecified): the cytotoxicity at 10 µM stood at 0.441%.

Regarding `CSc1ccc(-n2nnc(C(=O)O)c2-c2ccccn2)cc1`, the cytotoxicity at 10 µM was -3.01%.

Turning to `CC(C)c1nn(C)c(N2CCOCC2)c1CNCCS(C)(=O)=O`, the cytotoxicity at 10 µM is -8.36%.

For `CCc1ncnc2c1CCN(C(=O)N1CCCC1)CC2`, the cytotoxicity at 10 µM was found to be 5.46%.

As to `O=S1(=O)C[C@@H]2[C@H](C1)N(Cc1cc(Cl)cc(Cl)c1)CCN2CC1CC1`, the cytotoxicity at 10 µM was determined as 27.6%.

For the molecule `Cc1csc(CNC(=O)Nc2ccc3c(c2)OCO3)n1`, the cytotoxicity at 10 µM was -15.7%.

For the molecule `N#Cc1ccsc1NC(=O)CN1CCn2c(nnc2C2CC2)C1`, the cytotoxicity at 10 µM is -14.5%.

In the case of `Cc1nnc(-c2cccc(C#N)c2)n1C1CCN(C(C)C)C1=O` (stereo unspecified), the cytotoxicity at 10 µM is -2.4%.

`CCc1nnc2n1CCN(CC(O)c1ccc3c(c1)OCCO3)C2` (stereo unspecified): the cytotoxicity at 10 µM was -7.3%.

In the case of `Cc1cc(C(=O)N2C[C@@H]3CC[C@H]2CN(C(=O)c2ccncc2)C3)cs1`, the cytotoxicity at 10 µM is -2.56%.

Regarding `CC(C)n1cnnc1CN(C)Cc1ccc(CN(C)S(C)(=O)=O)o1`, the cytotoxicity at 10 µM is -1.31%.

Take `O=C(Nc1ccc(Cl)cc1)c1nn(C2CCS(=O)(=O)C2)c2c1CCCC2` (stereo unspecified): the cytotoxicity at 10 µM was 2.96%.

Consider `COc1cc(N2CC3(CCN(S(=O)(=O)C4CC4)C3)C2)ncn1`, for which the cytotoxicity at 10 µM is 7.34%.

As to `Cc1ccc(C(=O)NCc2ccnc(N(C)C)c2)c(C)c1`, the cytotoxicity at 10 µM was -11.1%.

On to `CC(=O)c1cccc(NC(=O)N(CCO)C2CCc3ccccc32)c1` (stereo unspecified), for which the cytotoxicity at 10 µM is -3.01%.

As to `Cc1nc(Nc2nncs2)cc(C2CCCN2C)n1` (stereo unspecified), the cytotoxicity at 10 µM is -22.6%.

Consider `CNC(=O)CN1CCCC1c1ccccc1Br` (stereo unspecified), for which the cytotoxicity at 10 µM is -2.22%.

For `Cc1ccc2oc(C(=O)N3CCCC(c4noc(C)n4)C3)cc2n1` (stereo unspecified), the cytotoxicity at 10 µM is -3.56%.

In the case of `O=C(c1cccc2cccnc12)N1CC[C@@]2(CCCO2)[C@@H](O)C1`, the cytotoxicity at 10 µM was -23.8%.

On to `COc1cccc(CCC2CCCN(C(=O)c3ccc(=O)n(C)n3)C2)c1` (stereo unspecified), for which the cytotoxicity at 10 µM was 4.34%.

For `Cc1ccc(OCCC(=O)N2CCOCC2c2ncon2)cc1C` (stereo unspecified), the cytotoxicity at 10 µM is -11.9%.

For the molecule `O=C(Cn1cc(C2CC2)nn1)NC(c1cc(F)ccc1F)C1CC1` (stereo unspecified), the cytotoxicity at 10 µM is -12.6%.

Take `Cc1nn(C)cc1C(=O)N1CCCC(c2nccn2Cc2cscn2)C1` (stereo unspecified): the cytotoxicity at 10 µM is -4.32%.

With `CCN1CCC(CNC(=O)NCc2cc(-c3ccc(C)cc3)no2)C1` (stereo unspecified), the cytotoxicity at 10 µM is -12.3%.

Regarding `Cc1cs/c(=N\C(=O)Cn2nc(N3CCC(C)CC3)ccc2=O)[nH]1`, the cytotoxicity at 10 µM turned out to be 1.34%.

In the case of `O=C(NCC1CCOC1)c1csc(-c2ccc(F)cc2)n1` (stereo unspecified), the cytotoxicity at 10 µM was -3.06%.

Turning to `c1cncc(CO[C@H]2CO[C@@]3(CCN(Cc4ccoc4)C3)C2)c1`, the cytotoxicity at 10 µM is -3.24%.

Turning to `COCCC(=O)N1C[C@@H](c2cccc(OC)c2)[C@@]2(CCCCC(=O)N2)C1`, the cytotoxicity at 10 µM was found to be 9.47%.

Take `O=C1CN(C(=O)C2CN(c3cccc(Cl)c3)CCO2)CCN1` (stereo unspecified): the cytotoxicity at 10 µM was -1.77%.

For the molecule `CC(C)N1CCCC(C(=O)NC(C)(C)c2nnc(N)s2)C1` (stereo unspecified), the cytotoxicity at 10 µM is -2.4%.

With `Cc1nnc(N2CCC(NS(C)(=O)=O)CC2)c(C#N)c1C`, the cytotoxicity at 10 µM was -5.13%.

Regarding `CN(C)CCCn1cnc2cc(NC(=O)c3n[nH]c4c3CCC4)ccc21`, the cytotoxicity at 10 µM was -5.3%.

On to `COCCN1CCCC(CCCc2ccccn2)(C(N)=O)C1` (stereo unspecified), for which the cytotoxicity at 10 µM is -16%.

With `Cc1ncsc1CCN(C)C(=O)c1ncccc1O`, the cytotoxicity at 10 µM is -5.43%.

Take `Cc1cccn2c(=O)cc(OC(=O)c3ccc(OC(C)C)cc3)nc12`: the cytotoxicity at 10 µM worked out at 10%.

For the molecule `O=C(NCc1ccccc1)c1nnc2ccc(N3CCOCC3)cc2n1`, the cytotoxicity at 10 µM came out at 11.2%.

For the molecule `Cc1cc(C(=O)NS(=O)(=O)Cc2ccon2)c(C)n1C(C)C`, the cytotoxicity at 10 µM is -2.17%.

In the case of `COc1ccc2nnc(CCCC(=O)NCCc3ccncc3)n2n1`, the cytotoxicity at 10 µM was -10%.

For `COCC1c2nnn(CC3CC3)c2CCN1C(=O)c1cccn1C` (stereo unspecified), the cytotoxicity at 10 µM is -133%.

In the case of `CC(C)NC(=O)C(C(C)C)n1cnc2cc(F)c(F)cc21` (stereo unspecified), the cytotoxicity at 10 µM was determined as 12.5%.

On to `CCc1cc(NC2CCOCC2)n2nc(C)c(C)c2n1`, for which the cytotoxicity at 10 µM was 0.551%.

For `Cc1nc(COCc2cnc3n2CCN(C(=O)C2CC2)C3C)cs1` (stereo unspecified), the cytotoxicity at 10 µM was 11.4%.

For the molecule `Cc1cccc(-n2nc(CC(C)C)nc2[C@H](C)O)c1`, the cytotoxicity at 10 µM stood at 5.54%.

For `CC(C(=O)Nc1ccc(C#N)cc1)N1CCc2ccccc21` (stereo unspecified), the cytotoxicity at 10 µM is -1.5%.

In the case of `CC(C)c1nc2n(n1)CC(Nc1ncnc3ccccc13)CC2` (stereo unspecified), the cytotoxicity at 10 µM is -0.95%.

Regarding `CCN(CC)CCn1ccnc1-c1cccc(C#N)c1`, the cytotoxicity at 10 µM is -5%.

As for `Cc1ccc(NC(=O)N(CCO)Cc2ccsc2)cc1`, the cytotoxicity at 10 µM was 3.58%.

Turning to `COc1ccc([C@@H]2CN(Cc3cccnc3N)C[C@H]2N(C)C)cc1`, the cytotoxicity at 10 µM was determined as 1.54%.

In the case of `O=C1COc2cc(C(=O)NS(=O)(=O)c3ccc(F)c(F)c3)ccc2N1`, the cytotoxicity at 10 µM is -2.34%.

`COc1cccc(CNc2cnn(C)c(=O)c2Cl)c1`: the cytotoxicity at 10 µM was -8.78%.

Take `Cc1cc2nc(CO[C@H]3CN(C4CCC4)C[C@H]3F)[nH]c2cc1C`: the cytotoxicity at 10 µM was determined as 1.56%.

In the case of `CC(O)CN(c1ccccc1)S(=O)(=O)c1cc(C(=O)O)cc2c1CCC2` (stereo unspecified), the cytotoxicity at 10 µM was 11.1%.

Regarding `FC1(F)CCNCC12CCN(c1cccnc1)C2` (stereo unspecified), the cytotoxicity at 10 µM turned out to be 5.8%.

Regarding `COc1ccc2cc(C3CN(C(=O)COC(C)C)CCO3)ccc2c1` (stereo unspecified), the cytotoxicity at 10 µM is 7.29%.

In the case of `O=C(c1ccc2c(c1)[nH]c(=O)n2C1CCCC1)N1CCSCC1`, the cytotoxicity at 10 µM was -42.3%.
